# According to ChEMBL document CHEMBL1649392, “Synthesis of substituted 3-amino-N-phenyl-1H-indazole-1-carboxamides endowed with antiproliferative activity” (Eur J Med Chem, 2011):
# Calls of active or inactive are those of the source.
# Experiments:
# MDA-MB-435 = experiment: Antiproliferative activity against human MDA-MB-435 cells after 48 hrs by sulforhodamine B assay; assay type: functional; settings: MDA-MB-435, 48 h
# In short: (§1)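 NCI 60-cell-line panel covering nine cancer types (leukemia, non-small cell lung, colon, CNS, melanoma, ovarian, renal, prostate, breast). Compounds were first tested at a single dose, then in a five-dose screen (series starting 0.01, 0.1 …) if they met NCI threshold criteria. Reported per line: GI50 (molar concentration inhibiting 50% net growth), TGI (total growth inhibition) and LC50 (50% net cell death).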
# SK-MEL-5 = experiment: Antiproliferative activity against human SK-MEL-5 cells after 48 hrs by sulforhodamine B assay; assay type: functional; settings: SK-MEL-5, 48 h; in short: as §1
# A549 = experiment: Antiproliferative activity against human A549 cells after 48 hrs by sulforhodamine B assay; assay type: functional; settings: A549, 48 h; in short: as §1
# NCI/ADR-RES = experiment: Antiproliferative activity against human NCI/ADR-RES cells after 48 hrs by sulforhodamine B assay; assay type: functional; in short: as §1
# SF-539 = experiment: Antiproliferative activity against human SF539 cells after 48 hrs by sulforhodamine B assay; assay type: functional; settings: SF-539, 48 h; in short: as §1
# CCRF-CEM = experiment: Antiproliferative activity against human CCRF-CEM cells after 48 hrs by sulforhodamine B assay; assay type: functional; in short: as §1
# UACC-62 = experiment: Antiproliferative activity against human UACC62 cells after 48 hrs by sulforhodamine B assay; assay type: functional; settings: UACC-62, 48 h
# In short: (§2)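 NCI 60-cell-line panel screen: single dose 10 µM first, then 5-dose testing (0.01, 0.1, … molar series). For each line, GI50 is the molar concentration giving 50% inhibition of net cell growth, TGI gives total inhibition of net growth, and LC50 gives 50% net cell death. Method follows the NCI DTP protocol.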
# LOX IMVI = experiment: Antiproliferative activity against human LOXIMVI cells after 48 hrs by sulforhodamine B assay; assay type: functional; in short: as §1
# HCC 2998 = experiment: Antiproliferative activity against human HCC2998 cells after 48 hrs by sulforhodamine B assay; assay type: functional; settings: HCC 2998, 48 h; in short: as §1
# MCF7 = experiment: Antiproliferative activity against human MCF7 cells after 48 hrs by sulforhodamine B assay; assay type: functional; settings: MCF7, 48 h; in short: as §1
# 786-0 = experiment: Antiproliferative activity against human 786-0 cells after 48 hrs by sulforhodamine B assay; assay type: functional; settings: 786-0, 48 h; in short: as §1
# OVCAR-3 = experiment: Antiproliferative activity against human OVCAR3 cells after 48 hrs by sulforhodamine B assay; assay type: functional; settings: OVCAR-3, 48 h; in short: as §1
# T47D = experiment: Antiproliferative activity against human T47D cells after 48 hrs by sulforhodamine B assay; assay type: functional; in short: as §2
# COLO 205 = experiment: Antiproliferative activity against human COLO205 cells after 48 hrs by sulforhodamine B assay; assay type: functional; settings: COLO 205, 48 h; in short: as §1
# K562 [1] = experiment: Antiproliferative activity against human K562 cells after 48 hrs by sulforhodamine B assay; assay type: functional; settings: K562, 48 h; in short: as §1
# KM12 = experiment: Antiproliferative activity against human KM12 cells after 48 hrs by sulforhodamine B assay; assay type: functional; settings: KM12, 48 h; in short: as §1
# TK-10 = experiment: Antiproliferative activity against human TK10 cells after 48 hrs by sulforhodamine B assay; assay type: functional; settings: TK-10, 48 h; in short: as §2
# M14 = experiment: Antiproliferative activity against human M14 cells after 48 hrs by sulforhodamine B assay; assay type: functional; settings: M14, 48 h; in short: as §1
# U-251 = experiment: Antiproliferative activity against human U251 cells after 48 hrs by sulforhodamine B assay; assay type: functional; settings: U-251, 48 h; in short: as §2
# K562 [2] = experiment: Induction of cell cycle arrest in human K562 cells assessed as decrease in accumulation at G2/M phase at 40 uM after 24 hrs by flow cytometric analysis; assay type: functional, cell-based
# In short: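 K562 myeloblastic leukemia cells cultured 24 h with compound at 20, 40 or 60 µM, or untreated. Cells washed in ice-cold PBS and resuspended at 10⁶/mL in hypotonic propidium iodide (50 µg/mL) with 0.03% Nonidet P-40 in 0.1% sodium citrate. After 30 min, DNA content read by flow cytometry; sub-G0/G1, G0/G1, S and G2/M fractions scored.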
# RXF 393 = experiment: Antiproliferative activity against human RXF393 cells after 48 hrs by sulforhodamine B assay; assay type: functional; settings: RXF 393, 48 h; in short: as §1
# HL-60(TB) = experiment: Antiproliferative activity against human HL-60(TB) cells after 48 hrs by sulforhodamine B assay; assay type: functional; settings: HL-60, 48 h
# In short: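 Tested by the National Cancer Institute in its full tumour cell panel covering nine cancer types, including leukemia. Compounds were first screened at a single dose. Those passing the preset inhibition threshold then went to a 5-dose screen. GI50 is the molar concentration giving 50% inhibition of net cell growth; TGI and LC50 were also derived.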
# BT-549 = experiment: Antiproliferative activity against human BT549 cells after 48 hrs by sulforhodamine B assay; assay type: functional; settings: BT-549, 48 h; in short: as §1
# MOLT-4 = experiment: Antiproliferative activity against human MOLT4 cells after 48 hrs by sulforhodamine B assay; assay type: functional; settings: MOLT-4, 48 h; in short: as §1
# UACC-257 = experiment: Antiproliferative activity against human UACC257 cells after 48 hrs by sulforhodamine B assay; assay type: functional; settings: UACC-257, 48 h; in short: as §2
# HT-29 = experiment: Antiproliferative activity against human HT-29 cells after 48 hrs by sulforhodamine B assay; assay type: functional; settings: HT-29, 48 h; in short: as §1
# HOP-62 = experiment: Antiproliferative activity against human HOP62 cells after 48 hrs by sulforhodamine B assay; assay type: functional; settings: HOP-62, 48 h; in short: as §1
# EKVX = experiment: Antiproliferative activity against human EKVX cells after 48 hrs by sulforhodamine B assay; assay type: functional; in short: as §1
# [3] = read-out: LC50 (the source's name)
smiles,measurement,setting,value
Nc1nn(C(=O)Nc2ccc(Cc3ccccc3)cc2)c2ccc(Cl)cc12,GI50,MDA-MB-435,0.0813 µM
same,TGI,MDA-MB-435,> 100 µM
same,CC50,MDA-MB-435; [3],> 100 µM
same,GI50,SK-MEL-5,0.283 µM
same,TGI,SK-MEL-5,21.1 µM
same,CC50,SK-MEL-5; [3],80.2 µM
same,GI50,A549,2.52 µM
same,TGI,A549,> 100 µM
same,CC50,A549; [3],> 100 µM
same,GI50,NCI/ADR-RES,11 µM
same,TGI,NCI/ADR-RES,39.1 µM
same,CC50,NCI/ADR-RES; [3],> 100 µM
same,GI50,SF-539,1.51 µM
same,TGI,SF-539,11.5 µM
same,CC50,SF-539; [3],38.8 µM
same,GI50,CCRF-CEM,1.23 µM
same,LC50 (concentration causing 50% net cell death),CCRF-CEM,> 100 µM
same,TGI,CCRF-CEM,34.4 µM
same,GI50,UACC-62,0.0412 µM
same,TGI,UACC-62,> 100 µM
same,CC50,UACC-62; [3],> 100 µM
same,GI50,LOX IMVI,0.0503 µM
same,LC50 (concentration causing 50% net cell death),LOX IMVI,53.2 µM
same,TGI,LOX IMVI,18.4 µM
same,GI50,HCC 2998,0.238 µM
same,TGI,HCC 2998,1.53 µM
same,CC50,HCC 2998; [3],> 100 µM
same,GI50,MCF7,0.395 µM
same,TGI,MCF7,18.8 µM
same,CC50,MCF7; [3],84 µM
same,GI50,786-0,3.92 µM
same,TGI,786-0,28.2 µM
same,CC50,786-0; [3],94.4 µM
same,GI50,OVCAR-3,6.66 µM
same,TGI,OVCAR-3,20.8 µM
same,CC50,OVCAR-3; [3],48.2 µM
same,GI50,T47D,0.0741 µM
same,LC50 (concentration giving 50% net cell death),T47D,> 100 µM
same,TGI,T47D,27.6 µM
same,GI50,COLO 205,0.588 µM
same,LC50 (concentration causing 50% net cell death),COLO 205,> 100 µM
same,TGI,COLO 205,23.8 µM
same,GI50,K562 [1],0.0357 µM
same,LC50 (concentration causing 50% net cell death),K562 [1],> 100 µM
same,TGI,K562 [1],14.7 µM
same,GI50,KM12,0.0726 µM
same,TGI,KM12,> 100 µM
same,CC50,KM12; [3],> 100 µM
same,GI50,TK-10,15.6 µM
same,TGI,TK-10,38.7 µM
same,CC50,TK-10; [3],96.3 µM
same,GI50,M14,0.0888 µM
same,TGI,M14,14 µM
same,CC50,M14; [3],> 100 µM
same,GI50,U-251,12.5 µM
same,LC50 (concentration giving 50% net cell death),U-251,58.4 µM
same,TGI,U-251,27 µM
same,Activity,K562 [2],Active
same,GI50,RXF 393,13.5 µM
same,TGI,RXF 393,31.5 µM
same,CC50,RXF 393; [3],73.4 µM
same,GI50,HL-60(TB),2.62 µM
same,TGI,HL-60(TB),42.1 µM
same,CC50,HL-60(TB); [3],> 100 µM
same,GI50,BT-549,5.88 µM
same,TGI,BT-549,44 µM
same,CC50,BT-549; [3],> 100 µM
same,GI50,MOLT-4,2.41 µM
same,TGI,MOLT-4,55.3 µM
same,CC50,MOLT-4; [3],> 100 µM
same,GI50,UACC-257,4.92 µM
same,TGI,UACC-257,> 100 µM
same,CC50,UACC-257; [3],> 100 µM
same,GI50,HT-29,1.15 µM
same,LC50 (concentration giving 50% net cell death),HT-29,79.1 µM
same,TGI,HT-29,24 µM
same,GI50,HOP-62,1.21 µM
same,LC50 (concentration causing 50% net cell death),HOP-62,59.7 µM
same,TGI,HOP-62,16.4 µM
same,GI50,EKVX,3.19 µM
same,TGI,EKVX,97.6 µM
same,CC50,EKVX; [3],> 100 µM
